Experimental data as given in ChEMBL document CHEMBL4052826, “Design and Synthesis of Novel Reactive Oxygen Species Inducers for the Treatment of Pancreatic Ductal Adenocarcinoma” (J Med Chem, 2018).
Active and inactive are the calls of the source. No cut-off for these calls is given here.

Tests used:
BXPC-3 = assay: Cytotoxicity against human BxPC3 cells assessed as decrease in cell proliferation after 72 hrs by MTT assay; type: functional, cell-based; conditions: BXPC-3, 72 h
Outline: (§1)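 MTT assay. Cells (3000–8000/well) attached overnight in RPMI1640 with 10% FBS; the GR line was kept with 200 nM gemcitabine. Serial dilutions (30 nM–10 μM for most lines) were applied for 72 h. MTT was added at a final 300 μg/mL for 3 h at 37°C, formazan was dissolved in DMSO and A570 read. Inhibition = (1 − OD treated/OD control) × 100. IC50 given as mean ± SD, three independent experiments.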

PANC-1 = assay: Cytotoxicity against human PANC1 cells assessed as decrease in cell proliferation after 72 hrs by MTT assay; type: functional, cell-based; conditions: PANC-1, 72 h; outline: as §1
MIA PaCa-2 [1] = assay: Cytotoxicity against human MIAPaCa2 cells assessed as decrease in cell proliferation after 72 hrs by MTT assay; type: functional, cell-based; conditions: MIA PaCa-2, 72 h; outline: as §1
MIA PaCa-2 [2] = assay: Cytotoxicity against gemcitabine-resistant human MIAPaCa2 cells assessed as decrease in cell proliferation after 72 hrs by MTT assay; type: functional, cell-based; conditions: MIA PaCa-2, 72 h; outline: as §1
[3] = Cytotoxicity against HPDEC assessed as decrease in cell proliferation after 72 hrs by MTT assay; type: cell-based; conditions: Homo sapiens; outline: as §1
MIA PaCa-2 [4] = assay: Induction of reactive oxygen species generation in human MIAPaCa2 cells at 1.1 to 10 uM after 24 hrs in presence of NAC by H2DCFDA reactivity assay; type: functional, cell-based
Outline: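 H2DCFDA assay. Trypsinized MIA PaCa-2 cells in suspension were loaded with 20 μM H2DCFDA for 30 min at 37°C, washed and plated at 20,000/well. After 30 min they were treated with compound at 10, 3.3 or 1.1 μM. Fluorescence was read at 493/523 nm over time. DMSO basal and unstained controls were included. NAC pretreatment, where used, was 5 mM for 30 min. Duplicates, three independent experiments.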

MIA PaCa-2 [5] = assay: Cytotoxicity against human MIAPaCa2 cells assessed as decrease in cell proliferation after 72 hrs in presence of NAC by MTT assay; type: functional, cell-based
Outline: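 MIA PaCa-2 cells were treated for 72 h with compound in the presence of 5 mM NAC. Viability was read by MTT (final 300 μg/mL, 3 h, A570). Mean ± SD of three independent experiments.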

[6] = Induction of compound aggregation
[7] = Induction of compound colloidal behavior
MIA PaCa-2 [8] = assay: Inhibition of mtDNA transcription from HSP2 promoter in human MIAPaCa2 cells after 4 hrs by Bru-seq analysis; type: functional, cell-based
Outline: (§2)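 MIA PaCa-2 cells were seeded at 4×10^6 per 10 cm dish and treated the next day for 4 h, with DMSO as control. Bromouridine (2 mM final) was added for the last 30 min. Total RNA was isolated in TRIZOL, and Bru-labelled RNA was immunocaptured, made into cDNA libraries and deep-sequenced. Read-out was nascent signal across mitochondrial heavy-strand (HSP2) and light-strand (LSP) transcripts.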

MIA PaCa-2 [9] = assay: Inhibition of mtDNA transcription from LSP promoter in human MIAPaCa2 cells after 4 hrs by Bru-seq analysis; type: functional, cell-based; outline: as §2

SMILES | IC50 (BXPC-3) [µM] | IC50 (PANC-1) [µM] | IC50 (MIA PaCa-2 [1]) [µM] | other results
Cc1ccc(-c2ccc(NC3=CC(=O)c4ncncc4C3=O)cc2F)cc1 | 5 | 4.8 | 4.6 | –
O=C(NCCC[P+](c1ccccc1)(c1ccccc1)c1ccccc1)c1ccc(NC2=CC(=O)c3ncncc3C2=O)cc1 | 21.5 | 11.7 | 15.3 | IC50 (MIA PaCa-2 [2]): 17.7 µM; IC50 [3]: 18.3 µM
Nc1ccc(-c2ccc(NC3=CC(=O)c4ncncc4C3=O)cc2)cc1 | 3.5 | 3.7 | 2.5 | –
O=C1C(NCc2ccc(F)cc2)=CC(=O)c2ncncc21 | 1.4 | 1 | 1.7 | –
Nc1ccc(C(=O)NCCC[P+](c2ccccc2)(c2ccccc2)c2ccccc2)cc1 | > 30 | > 30 | > 30 | –
O=C1C(Nc2ccc(OC(F)(F)F)cc2)=CC(=O)c2ncncc21 | 0.9 | 0.9 | 1.4 | –
COc1ccc(NC2=CC(=O)c3ncncc3C2=O)cc1 | 1.7 | 0.8 | 1.9 | –
COc1cccc(NC2=CC(=O)c3ncncc3C2=O)c1 | 1.8 | 0.6 | 1.8 | –
O=C1C(Nc2ccc(-c3ccc(F)cc3)cc2)=CC(=O)c2ncncc21 | 4.4 | 3.2 | 3.5 | –
COc1cc(NC2=CC(=O)c3ncncc3C2=O)cc(OC)c1 | 16.3 | 7.2 | 7.7 | –
COc1cc(NC2=CC(=O)c3ncncc3C2=O)cc(OC)c1OC | 1.6 | 0.8 | 1.5 | IC50 (MIA PaCa-2 [2]): 2 µM; Activity (MIA PaCa-2 [4]): inactive; IC50 [3]: 3.2 µM; Activity (MIA PaCa-2 [5]): inactive; Activity [6]: Active; Activity [7]: Active
O=C1C(Nc2ccc(CO)cc2)=CC(=O)c2ncncc21 | 5.7 | 1 | 3.5 | –
NC(=O)c1ccc(NC2=CC(=O)c3ncncc3C2=O)cc1 | > 10 | 6.3 | 8 | –
Nc1cccc(C(=O)NCCC[P+](c2ccccc2)(c2ccccc2)c2ccccc2)c1 | > 30 | > 30 | > 30 | –
O=C1C(Nc2ccc(Oc3ccccc3)cc2)=CC(=O)c2ncncc21 | 3.6 | 1.8 | 3.7 | –
O=C1C=CC(=O)c2ncncc21 | 19.4 | 18 | 9.4 | –
CCc1ccc(-c2ccc(NC3=CC(=O)c4ncncc4C3=O)cc2)cc1 | 3.1 | 1.2 | 2 | –
CCOC(=O)c1ccc(NC2=CC(=O)c3ncncc3C2=O)cc1 | 5.9 | 1.6 | 5.5 | –
O=C1C(Nc2cccc(B(O)O)c2)=CC(=O)c2ncncc21 | > 10 | 9 | > 10 | –
COc1ccc(-c2ccc(NC3=CC(=O)c4ncncc4C3=O)cc2)cc1 | 3.5 | 2.3 | 2.1 | –
CC[C@@]1(O)C(=O)OCc2c1cc1n(c2=O)Cc2cc3ccccc3nc2-1 | – | – | – | inhibition (MIA PaCa-2 [8]): inactive; inhibition (MIA PaCa-2 [9]): inactive
COC(=O)c1ccc(NC2=CC(=O)c3ncncc3C2=O)cc1 | 5.8 | 1.1 | 2.2 | –
NS(=O)(=O)c1ccc(NC2=CC(=O)c3ncncc3C2=O)cc1 | > 10 | > 10 | > 10 | –
COc1ccc(NC2=CC(=O)c3ncncc3C2=O)cc1OC | 1.5 | 0.9 | 1.8 | –
OO | – | – | – | Activity (MIA PaCa-2 [5]): inactive
O=C(NCCC[P+](c1ccccc1)(c1ccccc1)c1ccccc1)c1cccc(NC2=CC(=O)c3ncncc3C2=O)c1 | 21.3 | 14.3 | – | IC50 (MIA PaCa-2 [2]): 16.2 µM; IC50 [3]: 24.3 µM
